Test results: ChEMBL document CHEMBL1142957, “Total structure and inhibition of tumor cell proliferation of laxaphycins” (J Med Chem, 2007)

What was measured:
CCRF-CEM [1] = test: Cytotoxicity against drug-sensitive CCRF-CEM cells after 72 hrs; type: cell-based; details: Homo sapiens
Procedure, shortened: (§1)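 Leukemic lymphoblasts (parent CCRF-CEM, Pgp-overexpressing CEM/VLB100, topo II-altered CEM/VM-1) grown in RPMI 1640 with 10% FCS and antibiotics, 37 °C, 5% CO2. Serial dilutions in medium added to 2 × 10⁵ cells/mL for 3 days, medium not renewed. Survivors counted on a Coulter counter. Triplicate, averaged.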

[2] = Cytotoxicity against vinblastine-resistant CEM/VLB100 cells after 72 hrs; type: cell-based; details: Homo sapiens, CEM/VLB100, 72 h; procedure, shortened: as §1
[3] = Cytotoxicity against teniposide-resistant CEM/VM1 cells after 72 hrs; type: cell-based; details: Homo sapiens, CEM-VM1, 72 h; procedure, shortened: as §1
CCRF-CEM [4] = test: Ratio of IC50 for vinblastine-resistant CEM/VLB100 cells over IC50 for drug-sensitive CCRF-CEM cells; type: functional, Homo sapiens
CCRF-CEM [5] = test: Ratio of IC50 for teniposide-resistant CEM/VM1 cells over IC50 for drug-sensitive CCRF-CEM cells; type: functional, Homo sapiens

Row | SMILES | IC50 (CCRF-CEM [1]) | IC50 [2] | IC50 [3] | Ratio IC50 (CCRF-CEM [4]) | Ratio IC50 (CCRF-CEM [5])
1 | CCCCCCC[C@@H]1CC(=O)N[C@@H](C(C)C)C(=O)N[C@H]([C@@H](O)C(C)C)C(=O)N[C@@H](C)C(=O)N[C@H](CC(C)C)C(=O)N[C@@H](CCC(N)=O)C(=O)N(C)[C@@H]([C@@H](C)CC)C(=O)N[C@H]([C@@H](O)C(N)=O)C(=O)N[C@@H]([C@@H](C)O)C(=O)N2CCC[C@H]2C(=O)N[C@H](CC(C)C)C(=O)N[C@@H]([C@@H](C)O)C(=O)N1 [LAXAPHYCIN B2] | 4.15 µM | 3.33 µM | 4.14 µM | 0.8 | 1
2 | COc1cccc2c1C(=O)c1c(O)c3c(c(O)c1C2=O)C[C@@](O)(C(=O)CO)C[C@@H]3O[C@H]1C[C@H](N)[C@H](O)[C@H](C)O1 [DOXORUBICIN] | 0.06 µM | 3.71 µM | 0.55 µM | 62 | 9
3 | CC[C@]1(O)C[C@@H]2CN(CCc3c([nH]c4ccccc34)[C@@](C(=O)OC)(c3cc4c(cc3OC)N(C)[C@H]3[C@@](O)(C(=O)OC)[C@H](OC(C)=O)[C@]5(CC)C=CCN6CC[C@]43[C@@H]65)C2)C1 [VINBLASTINE] | 0.004 µM | 0.356 µM | 0.008 µM | 89 | 2
